Measured values reported in ChEMBL document CHEMBL3352049, “Taxanes with high potency inducing tubulin assembly overcome tumoural cell resistances” (Bioorg Med Chem, 2014).
Blank lines part the entries; values can stand above or below the molecule they belong to. The source made the active and inactive calls. The calls are words filed in the database; no cut-off is given here.

Columns and labels:
[1] = Cytotoxicity against human A2780AD cells by MTT assay; format: functional, cell-based; details: A2780 ADR
[2] = system: A2780; experiment: Cytotoxicity against human A2780 cells by MTT assay; format: functional, cell-based
[3] = system: 1A9; experiment: Resistance ratio of IC50 for human 1A9PTX10 cells to IC50 for human 1A9 cells; format: functional
Procedure, shortened: (§1)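 Relative resistance is the IC50 in the 1A9 tubulin-mutant line divided by the IC50 in parental 1A9 ovarian carcinoma cells. Each IC50 (nM) is the mean ± SEM of three independent assays.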

[4] = system: microtubule (Bos taurus); experiment: Binding affinity to microtubule (Bos taurus) after 30 mins at 35 degC by flutax-2 displacement method
[5] = system: microtubule (Bos taurus); experiment: Binding affinity to microtubule (Bos taurus) after 30 mins at 40 degC by flutax-2 displacement method
[6] = biological target: Tubulin (Bos taurus) (UniProt Q6B856+Q862L2+Q862F3); experiment: Induction of calf brain tubulin polymerization assessed as tubulin concentration required to form microtubules by electron microscopy
Procedure, shortened: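 Critical tubulin concentration found by centrifugation and quantification of the polymer formed. Polymers adsorbed onto formvar/carbon-coated copper grids, stained with 1% uranyl acetate, and viewed by electron microscopy at 100 kV.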

[7] = system: 1A9; experiment: Resistance ratio of IC50 for human 1A9/A8 cells to IC50 for human 1A9 cells; format: functional
[8] = Cytotoxicity against human 1A9PTX10 cells by MTT assay; format: functional, cell-based; details: 1A9/ptx-10
Procedure, shortened: (§2)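 MTT assay run as a modified version of an earlier method. IC50 in nM is the mean ± SEM of three independent assays. Relative resistance is the IC50 in the resistant line (1A9 tubulin mutants, or βIII-transfected HeLa) divided by the IC50 in the parental line (1A9 or HeLa).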

[9] = system: MCF7; experiment: Cytotoxicity against human MCF7 cells by MTT assay; format: functional, cell-based
[10] = system: 1A9; experiment: Cytotoxicity against human 1A9 cells by MTT assay; format: functional, cell-based; procedure, shortened: as §2
[11] = system: microtubule (Bos taurus); experiment: Binding affinity to microtubule (Bos taurus) after 30 mins at 26 degC by flutax-2 displacement method
[12] = system: HeLa; experiment: Cytotoxicity against human HeLa cells by MTT assay; format: functional, cell-based; procedure, shortened: as §2
[13] = Cytotoxicity against human 1A9/A8 cells by MTT assay; format: functional, cell-based; procedure, shortened: as §2
[14] = Cytotoxicity against human MCF7/R cells by MTT assay; format: functional, cell-based; details: MCF7R
[15] = system: HeLa; experiment: Cytotoxicity against human HeLa cells transfected with wild-type tubulin beta3 by MTT assay; format: functional, cell-based; procedure, shortened: as §2
[16] = system: A549; experiment: Effect on microtubule cytoskeleton in human A549 cells assessed as induction of micronuleated cells with short microtubules in cytoplasm at 60 to 120 nM after 24 hrs by immunofluorescence assay; format: cell-based
Procedure, shortened: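 A549 cells were grown overnight on coverslips, then given DMSO vehicle or ligand (60 or 120 nM) for 24 h. Cells were permeabilized with Triton X-100 and fixed in 3.7% formaldehyde. Microtubules were stained with DM1A α-tubulin antibody and DNA with Hoechst 33342. Preparations were viewed by epifluorescence microscopy.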

[17] = Resistance ratio of IC50 for human A2780AD cells to IC50 for human A2780 cells; format: functional, A2780 ADR
[18] = system: HeLa; experiment: Resistance ratio of IC50 for human HeLa cells transfected with wild-type tubulin beta3 to IC50 for human HeLa cells; format: functional
Procedure, shortened: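 Relative resistance is the IC50 in HeLa cells transfected with wild-type βIII-tubulin divided by the IC50 in parental HeLa cells. Each IC50 (nM) is the mean ± SEM of three independent assays.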

[19] = system: microtubule (Bos taurus); experiment: Binding affinity to microtubule (Bos taurus) after 30 mins at 30 degC by flutax-2 displacement method
[20] = Cytotoxicity against human 1A9PTX22 cells by MTT assay; format: functional, cell-based; details: 1A9/ptx-22; procedure, shortened: as §2
[21] = system: A2780; experiment: Cell cycle arrest at G2/M phase in human A2780 cells at 60 nM after 20 hrs by flow cytometry; format: functional, cell-based
[22] = system: microtubule (Bos taurus); experiment: Binding affinity to microtubule (Bos taurus) after 30 mins at 27 degC by flutax-2 displacement method
[23] = Cell cycle arrest at G2/M phase in human A2780AD cells at 60 nM after 20 hrs by flow cytometry; format: functional, cell-based; details: A2780 ADR
[24] = system: microtubule (Bos taurus); experiment: Binding affinity to microtubule (Bos taurus) after 30 mins at 37 degC by flutax-2 displacement method
[25] = system: microtubule (Bos taurus); experiment: Binding affinity to microtubule (Bos taurus) after 30 mins at 32 degC by flutax-2 displacement method
[26] = system: 1A9; experiment: Resistance ratio of IC50 for human 1A9PTX22 cells to IC50 for human 1A9 cells; format: functional; procedure, shortened: as §1
[27] = system: A549; experiment: Cell cycle arrest at G2/M phase in human A549 cells at 30 nM after 20 hrs by flow cytometry; format: functional, cell-based
[28] = system: A549; experiment: Cell cycle arrest at G2/M phase in human A549 cells at 60 nM after 20 hrs by flow cytometry; format: functional, cell-based
[29] = system: microtubule (Bos taurus); experiment: Binding affinity to microtubule (Bos taurus) after 30 mins at 42 degC by flutax-2 displacement method
[30] = system: A2780; experiment: Cell cycle arrest at G2/M phase in human A2780 cells at 30 nM after 20 hrs by flow cytometry; format: functional, cell-based
[31] = Cell cycle arrest at G2/M phase in human A2780AD cells at 30 nM after 20 hrs by flow cytometry; format: functional, cell-based; details: A2780 ADR

Kb [4]: 628 ×10⁷ /M
Kb [5]: 355 ×10⁷ /M
Activity [6]: 3.6 µM
Kb [11]: 612 ×10⁷ /M
Kb [19]: 748 ×10⁷ /M
SMILES: CCC(=O)O[C@H]1C(=O)[C@@]2(C)[C@H]([C@H](OC(=O)c3cccc(N=[N+]=[N-])c3)[C@]3(O)C[C@H](OC(=O)[C@H](O)[C@@H](NC(=O)OC(C)(C)C)c4ccccc4)C(C)=C1C3(C)C)[C@]1(OC(C)=O)CO[C@@H]1C[C@@H]2O
IC50 [1]: 9.1 nM
IC50 [2]: 7 nM
Ratio IC50 [3]: 0.4
Ratio IC50 [7]: 1.2
IC50 [8]: 2.4 nM
IC50 [9]: 1.9 nM
IC50 [10]: 3.1 nM
IC50 [12]: 9.2 nM
IC50 [13]: 3.8 nM
IC50 [14]: 153 nM
IC50 [15]: 16 nM
Activity [16]: Active
Ratio IC50 [17]: 1.3
Ratio IC50 [18]: 1.7
IC50 [20]: 12 nM

Kb [4]: 2.4 ×10⁷ /M
Kb [5]: 2.7 ×10⁷ /M
Activity [6]: 1.6 µM
Kb [22]: 2.8 ×10⁷ /M
Kb [24]: 2.3 ×10⁷ /M
Kb [11]: 3 ×10⁷ /M
Kb [25]: 2.7 ×10⁷ /M
Kb [29]: 2.5 ×10⁷ /M
Kb [19]: 2.7 ×10⁷ /M
SMILES: CC(=O)O[C@H]1C(=O)[C@@]2(C)[C@H]([C@H](OC(=O)c3ccccc3)[C@]3(O)C[C@H](OC(=O)[C@H](O)[C@H](CC(C)C)NC(=O)OC(C)(C)C)C(C)=C1C3(C)C)[C@]1(OC(C)=O)CO[C@@H]1C[C@@H]2O
IC50 [1]: 29.1 nM
Activity [21]: Active
IC50 [2]: 3.7 nM
Ratio IC50 [3]: 0.7
Ratio IC50 [7]: 4.7
IC50 [8]: 1.75 nM
IC50 [9]: 0.35 nM
Activity [23]: Active
IC50 [10]: 2.4 nM
IC50 [12]: 4.4 nM
Ratio IC50 [26]: 2
IC50 [13]: 11.5 nM
Activity [27]: Active
IC50 [14]: 2.8 nM
IC50 [15]: 11.2 nM
Activity [16]: Active
Ratio IC50 [17]: 7.9
Activity [28]: Active
Ratio IC50 [18]: 2.5
Activity [30]: Active
Activity [31]: Active
IC50 [20]: 4.95 nM

More lines, now with the values behind:

SMILES: CC(=O)O[C@@]12CO[C@@H]1C[C@H](O)[C@@]1(C)C(=O)[C@H](OC(=O)C3CC3)C3=C(C)[C@@H](OC(=O)[C@H](O)[C@H](C=C(C)C)NC(=O)OC(C)(C)C)C[C@@](O)([C@@H](OC(=O)c4ccccc4)[C@H]21)C3(C)C
IC50 [1]: 10.9 nM
Activity [21]: Active
IC50 [2]: 5.2 nM
Ratio IC50 [3]: 2.2
Kb [4]: 8 ×10⁷ /M
Kb [5]: 7 ×10⁷ /M
Activity [6]: 0.9 µM
Ratio IC50 [7]: 2.4
Kb [22]: 11 ×10⁷ /M
IC50 [8]: 10.8 nM
Activity [23]: Active
IC50 [10]: 5 nM
Kb [24]: 7 ×10⁷ /M
Kb [11]: 12 ×10⁷ /M
Kb [25]: 9 ×10⁷ /M
IC50 [12]: 2.1 nM
Ratio IC50 [26]: 1.6
IC50 [13]: 12.2 nM
Activity [27]: Active
IC50 [14]: 2.1 nM
IC50 [15]: 11.2 nM
Activity [16]: Active
Ratio IC50 [17]: 2.1
Activity [28]: Active
Ratio IC50 [18]: 5.3
Kb [29]: 6 ×10⁷ /M
Kb [19]: 10 ×10⁷ /M
Activity [30]: Active
Activity [31]: Active
IC50 [20]: 7.9 nM

SMILES: C/C=C(\C)C(=O)N[C@@H](c1ccccc1)[C@@H](O)C(=O)O[C@H]1C[C@@]2(O)[C@@H](OC(=O)c3cccc(N=[N+]=[N-])c3)[C@@H]3[C@]4(OC(C)=O)CO[C@@H]4C[C@H](OC(=O)CC)[C@@]3(C)C(=O)[C@H](O)C(=C1C)C2(C)C
IC50 [1]: 14 nM
Ratio IC50 [3]: 5
Kb [4]: 87 ×10⁷ /M
Kb [5]: 52 ×10⁷ /M
Activity [6]: 2.9 µM
Ratio IC50 [7]: 0.9
IC50 [8]: 11.6 nM
IC50 [10]: 2.3 nM
Kb [11]: 124 ×10⁷ /M
IC50 [12]: 3.2 nM
Ratio IC50 [26]: 0.83
IC50 [13]: 2 nM
IC50 [15]: 10.2 nM
Activity [16]: Active
Ratio IC50 [17]: 5.2
Ratio IC50 [18]: 3.2
Kb [19]: 85 ×10⁷ /M
IC50 [20]: 1.9 nM

SMILES: CC(=O)O[C@@]12CO[C@@H]1C[C@H](O)[C@@]1(C)C(=O)[C@H](O)C3=C(C)[C@@H](OC(=O)[C@H](O)[C@@H](NC(=O)OC(C)(C)C)c4ccccc4)C[C@@](O)([C@@H](OC(=O)c4ccccc4)[C@H]21)C3(C)C [DOCETAXEL]
IC50 [1]: 290 nM
Activity [6]: 2.4 µM
